Data set [1] can be described thus: melting temperature; fluorescence melt of hairpins on a sequencing array, two-state fit, raised by 9.35 °C to match UV melts. The settings on record: sodium 0.088 M. The gist of the method: (§1)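 On a sequenced MiSeq flow cell, library hairpins with annealed Cy3 and quencher oligos were imaged for Cy3 fluorescence in 2.5 °C steps up to 60 °C, in 50 mM Na-HEPES pH 8.0, 25 mM NaCl. Normalisation used pre-quench Cy3 and control constructs. Bootstrapped two-state fits gave melting temperature and folding enthalpy, combined by inverse variance across four replicates and with fitted temperatures raised by 9.35 °C to match UV melts.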

Data set [2] is described as follows: folding enthalpy; higher = less favourable; fluorescence melt of hairpins on a sequencing array, two-state fit. The settings on record: sodium 0.088 M. In a few lines:
as §1

As to GTGCATGAAAATGCAC ((((((....)))))), the Tm in data set [1] came to 67 °C. Further, in data set [2], the folding enthalpy is -31.6 kcal/mol.

Turning to GTGCATTCGAAAGAACAC (((..(((....)))))), in data set [1], the Tm stood at 23.8 °C. The folding enthalpy in data set [2] was -7.63 kcal/mol.

In the case of GTGCCAGAAATGGCAC ((((((....)))))), in data set [1], the Tm turned out to be 67.8 °C. Moreover, the folding enthalpy in data set [2] was -36.7 kcal/mol.

Regarding GTGCCAGGAAACTAGCAC ((((.((....)).)))), the Tm in data set [1] came to 43.2 °C. In addition, in data set [2], the folding enthalpy is -28.2 kcal/mol.

For GTGCCCGAAAGGGATCAC ((((((....)))..))), the Tm in data set [1] came to 40.3 °C. Besides, the folding enthalpy in data set [2] is -13.2 kcal/mol.

With GTGCCCGAAAGGGCTCAC ((((((....)))..))), the Tm in data set [1] worked out at 45.5 °C. Moreover, the folding enthalpy in data set [2] was -7.4 kcal/mol.

Take GTGCCCGAAAGGGGGCAC ((((((....)))..))): the Tm in data set [1] is 69.1 °C. For the same sequence, the folding enthalpy in data set [2] was -22.2 kcal/mol.

Regarding GTGCCCGAAAGGGTCAC ((((((....))).))), in data set [1], the Tm stood at 55 °C. Besides, the folding enthalpy in data set [2] is -18.1 kcal/mol.

Take GTGCCCGAAAGGGTGCAC ((((((....)))..))): the Tm in data set [1] came out at 55.3 °C. Besides, in data set [2], the folding enthalpy was -14.6 kcal/mol.

Consider GTGCCCGGAAACGGGTAC ((.((((....)))).)), for which, in data set [1], the Tm is 62.9 °C. In data set [2], the folding enthalpy was -30 kcal/mol.

As for GTGCCCGGAAACGGGTGC (..((((....))))..), in data set [1], the Tm turned out to be 53.9 °C. Also, the folding enthalpy in data set [2] was -21.9 kcal/mol.

GTGCCCTCGAAAGAGCAC (((..(((....)))))): in data set [1], the Tm was 43 °C. For the same sequence, in data set [2], the folding enthalpy was -18.8 kcal/mol.

Consider GTGCCGACGAAAGTCCAC (((..(((....)))))), for which the Tm in data set [1] stood at 53.8 °C. For the same sequence, the folding enthalpy in data set [2] was -8.42 kcal/mol.

On to GTGCCGCGAAAGCGTCAC (((.(((....))).))), for which the Tm in data set [1] turned out to be 61.7 °C. The folding enthalpy in data set [2] is -29.1 kcal/mol.

In the case of GTGCCTGCGAAAGCACAC (((..(((....)))))), the Tm in data set [1] came out at 55 °C. Also, the folding enthalpy in data set [2] is -7.25 kcal/mol.

For GTGCCTGGAAACAGACAC (((.(((....))).))), the Tm in data set [1] worked out at 46.9 °C. The folding enthalpy in data set [2] is -28.6 kcal/mol.

With GTGCCTGGAAACAGGTGC (..((((....))))..), the Tm in data set [1] came out at 48.9 °C. Besides, the folding enthalpy in data set [2] is -23.2 kcal/mol.

With GTGCGAGGAAACCCACAC (((.(.(....).).))), in data set [1], the Tm was found to be 24.6 °C. Further, the folding enthalpy in data set [2] is -10.4 kcal/mol.

In the case of GTGCGAGGAAACTTGCAC ((((.((....)).)))), the Tm in data set [1] worked out at 53.7 °C. Also, the folding enthalpy in data set [2] was -54 kcal/mol.

With GTGCGCACGAAAGTGCAC (((..(((....)))))), the Tm in data set [1] turned out to be 64 °C. In data set [2], the folding enthalpy was -11.4 kcal/mol.

On to GTGCGCCGAAAGGCACAC (((.(((....))).))), for which the Tm in data set [1] worked out at 63.7 °C. The folding enthalpy in data set [2] is -29 kcal/mol.

Turning to GTGCGCGAAAGCGATCAC ((((((....)))..))), the Tm in data set [1] was 41 °C. Besides, the folding enthalpy in data set [2] is -13.4 kcal/mol.

On to GTGCGCGAAAGCGCCCAC ((((((....)))..))), for which the Tm in data set [1] stood at 43.3 °C. Further, the folding enthalpy in data set [2] was -6.88 kcal/mol.

On to GTGCGCGAAAGCGTCAC ((((((....))).))), for which the Tm in data set [1] is 58.6 °C. Further, in data set [2], the folding enthalpy was -21 kcal/mol.

As to GTGCGCGAAAGCGTCCAC ((((((....)))..))), in data set [1], the Tm was 36.4 °C. Besides, the folding enthalpy in data set [2] was -9.9 kcal/mol.

As to GTGCGCGGAAACGCGTGC (..((((....))))..), in data set [1], the Tm is 57 °C. For the same sequence, in data set [2], the folding enthalpy was -16.7 kcal/mol.

As to GTGCGGGGAAACCTGCAC ((((.((....)).)))), in data set [1], the Tm was 58.7 °C. In addition, in data set [2], the folding enthalpy was -29.3 kcal/mol.

For the sequence GTGCGGGGAAACTCGCGC (.(((.(....).))).), the Tm in data set [1] worked out at 53.5 °C. The folding enthalpy in data set [2] is -24 kcal/mol.

Consider GTGCTACGAAAGTAACAC (((.(((....))).))), for which, in data set [1], the Tm was 46.7 °C. Also, the folding enthalpy in data set [2] was -32.7 kcal/mol.

On to GTGCTACGAAAGTACAC (((.(((....)))))), for which the Tm in data set [1] was determined as 45.3 °C. Besides, the folding enthalpy in data set [2] was -25.5 kcal/mol.

For the sequence GTGCTCCGAAAGGAACAC (((.(((....))).))), the Tm in data set [1] amounted to 52.2 °C. The folding enthalpy in data set [2] was -46.5 kcal/mol.

As for GTGCTCGAAAGAGGACAC ((((((....)))..))), the Tm in data set [1] was 49.8 °C. Besides, the folding enthalpy in data set [2] was -15.6 kcal/mol.

Consider GTGCTCGAAAGAGGTCAC ((((((....)))..))), for which the Tm in data set [1] stood at 35.5 °C. In addition, the folding enthalpy in data set [2] is -15.8 kcal/mol.

Consider GTGCTCGAAAGAGTGCAC ((((((....)))..))), for which the Tm in data set [1] turned out to be 48.7 °C. For the same sequence, the folding enthalpy in data set [2] is -24 kcal/mol.

Regarding GTGCTCGGAAACGAGCGC (.(((((....))))).), in data set [1], the Tm worked out at 64.5 °C. Also, in data set [2], the folding enthalpy is -19.4 kcal/mol.

Turning to GTGCTCTCGAAAGAGCAC (((..(((....)))))), the Tm in data set [1] was 62.6 °C. Also, the folding enthalpy in data set [2] was -40.3 kcal/mol.

Consider GTGCTGGGAAACCAACAC (((.(((....))).))), for which the Tm in data set [1] was 44 °C. In addition, the folding enthalpy in data set [2] was -36.9 kcal/mol.

The values above are taken from the array DNA melting data of Ke et al. (doi:10.1101/2024.01.08.574731).
